Ba/F3 V617F tox – reduce viability of Ba/F3 cells dependent on JAK2V617F | Ba/F3 EpoR-JAK2V617F viability, ATP luminescence | inhibition, % at 5.6 µM | hit rate 1.1% among 220,000;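 active means inhibition above the campaign mean plus 3 SD over all tested compounds, cut at about 24% in these data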;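 further: cytokine-independent growth of Ba/F3 cells driven by EpoR plus mutant JAK2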
APP transl inh – APP translation inhibition; SH-SY5Y APP 5'UTR-luciferase reporter, luminescence; inhibition, % at 2 µM; hit rate 0.82% among 190,000;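 active means inhibition above a set limit, derived from the sample mean plus 3 SD, cut at about 45% in these data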
IEC-6 tox – IEC-6 cytotoxicity, counter-screen for KLF5 inhibitors; luminescence viability; AID 1825; hit rate 0.78% among 290,000; inhibition, % at 5 µM; in the data active means inhibition above about 22%
BaF3 parental – reduces parental Ba/F3 cell viability, JAK2V617F counter-screen; CellTiter-Glo ATP luminescence; inhibition, % at 5.6 µM; hit rate 1.1% among 220,000;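 active means inhibition above a per-campaign cutoff, the mean inhibition of all tested compounds plus 3 SD, cut at about 27% in these data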
MT stabilize HCS – microtubule stabilizers in HeLa cells; HeLa tubulin immunostaining HCS, 24 h; share of cells brighter than vehicle mean+2SD; % tubulin-high responders, % at 10 µM; hit rate 0.83% among 200,000;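 active means plate Z-score above 3 for both tubulin-high and condensed-nucleus cell shares, with cell loss under 80%, at 10 µM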;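 further: anti alpha tubulin signal scored within the nucleus-defined area of each cell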
b-catenin transl – alters nuclear translocation of beta-catenin in HeLa cells. immunofluorescence imaging. nuclear translocation activity, % at 5 µM. hit rate 0.3% among 190,000;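 active means nuclear translocation activity above 50% at 5 µM, with a well cell count of 50 or more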;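 further: per-cell ratio of nuclear to cytoplasmic median beta-catenin stain intensity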
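Read-out: Nuclear/cytoplasmic beta-catenin signal ratio, % activation | Assay system: Human HeLa cell line | Times: 24 h compound exposure at 37°C, 5% CO2 | Signal: Fluorescence imaging of beta-catenin antibody stain plus DAPI | Dosing: 5 µM primary, 0.02–20 µM confirmation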
Large screens that a line does not name were inactive. Compounds with a hit are over-represented: about 2.2% of the library has one in this group of screens.

COC(=O)C1=C(C)NC2=C(C(=O)CC(c3cccs3)C2)C1c1ccsc1 (centres undefined)	MT stabilize HCS 26
Cc1nn(Cc2ccc(Cl)cc2)c(C)c1NC(=O)c1cc(-c2ccco2)on1	none
CC1=C(C(=O)Nc2ccc(F)cc2)C(c2ccc(C)o2)C2=C(CC(C)(C)CC2=O)N1 (centres undefined)	none
CCCNC(=O)CCCN1C(=O)c2ccccc2Sc2ncccc21	none (no result: Ba/F3 V617F tox, APP transl inh, BaF3 parental, MT stabilize HCS, b-catenin transl)
O=C(N/N=C/c1ccc(Cl)cc1)c1cc(-c2cccnc2)nc2ccccc12	none
Cc1[nH][nH]c(=O)c1C(c1c(C)[nH][nH]c1=O)c1cn(Cc2ccc(Cl)c(Cl)c2)c2ccccc12	APP transl inh 81, b-catenin transl 99
Cc1ccc(NC(=S)/N=C(\N)Nc2nc(C)c3cc(C)c(C)cc3n2)cc1C	BaF3 parental 38.0
CC1=C(C(=O)Nc2ccccc2F)C(c2ccsc2)C2=C(CC(C)(C)CC2=O)N1 (centres undefined)	MT stabilize HCS 15.0
C=CCOC(=O)C1=C(C)NC(SC)=C(C#N)C1c1cccs1 (centres undefined)	MT stabilize HCS 37.6
Cc1ccc(-n2[nH]c(C)c(/C=N/c3ccccn3)c2=O)cc1	none
CC(c1ccco1)N(C(=O)c1cccc(S(=O)(=O)N(C)C)c1)c1ccccn1 (centres undefined)	none (no result: Ba/F3 V617F tox, APP transl inh, BaF3 parental, MT stabilize HCS, b-catenin transl)
C=CCNC(=O)c1onc(CSc2ccc(Cl)cc2)c1C(=O)NCC=C	none (no result: Ba/F3 V617F tox, APP transl inh, IEC-6 tox, BaF3 parental, MT stabilize HCS)
Cc1c(C(=O)NCC2CCCO2)oc2ccc(S(=O)(=O)N3CCCC3)cc12 (centres undefined)	none (no result: b-catenin transl)
CCOC(=O)COc1ccc2ccccc2c1/C=C/[N+](=O)[O-]	APP transl inh 62
Clc1ccccc1OCCn1nnc2ccccc21	none (no result: Ba/F3 V617F tox, APP transl inh, BaF3 parental, MT stabilize HCS, b-catenin transl)
COc1ccc(-c2cc(C(=O)NN)[nH]n2)cc1OC	APP transl inh 73
COc1cccc(Nc2nnc(SCc3cc([N+](=O)[O-])cc4c3OCOC4)s2)c1	APP transl inh 92
S=C(NCCSCc1ccc(Cl)cc1Cl)Nc1ccccc1	none
COC1CCN(C(=O)C2CCC(=O)N(CCc3cccc(F)c3)C2)CC1 (centres undefined)	none (no result: Ba/F3 V617F tox, APP transl inh, BaF3 parental, MT stabilize HCS, b-catenin transl)
O=[N+]([O-])c1ccc(N=Nc2ccc(O)cc2O)cc1	MT stabilize HCS 22.0 (no result: b-catenin transl)
CC1=C(C(=O)Nc2cccc(F)c2)C(c2ccsc2)C2=C(CC(C)(C)CC2=O)N1 (centres undefined)	Ba/F3 V617F tox 81.2, APP transl inh 60.1, IEC-6 tox 66.7, BaF3 parental 49.2, MT stabilize HCS 12.4, b-catenin transl 75.5
Cc1[nH]n(-c2ccccc2)c(=O)c1/C=N/Nc1nncc(-c2ccccc2)n1	Ba/F3 V617F tox 53.0, APP transl inh 81.7, BaF3 parental 35.9
C/C(=N\NC(N)=S)c1ccc2c(c1)OCCO2	none (no result: APP transl inh, MT stabilize HCS)
Cc1c(CCC(=O)NCCC(=O)O)c(=O)oc2c(C)c3oc4c(c3cc12)CCCC4	none (no result: Ba/F3 V617F tox, APP transl inh, BaF3 parental, MT stabilize HCS, b-catenin transl)
CCOC(=O)N1CCN(C(=O)c2cn(CC)c3cc(N4CCN(C)CC4)c(F)cc3c2=O)CC1	BaF3 parental 79
Cc1ccc(CCCNC(=O)C2CCC(=O)N(Cc3cccc(F)c3)C2)cc1 (centres undefined)	none (no result: Ba/F3 V617F tox, APP transl inh, BaF3 parental, MT stabilize HCS, b-catenin transl)
Cc1ccc(OCCNC(=O)C(=O)NCc2ccco2)cc1	MT stabilize HCS 17
CCOc1ccc(NCc2nnc(SCC(=O)Nc3cc(C)on3)n2-c2ccccc2OC)cc1	MT stabilize HCS 24
O=C(/C=C/c1ccc([N+](=O)[O-])cc1)NNC(=O)C1CC1	Ba/F3 V617F tox 44, BaF3 parental 50
Cc1[nH]n(-c2ccccc2)c(=O)c1C=Nc1cccc2cccnc12	APP transl inh 69.9, IEC-6 tox 23.1
COc1ccccc1N1CCN(c2nc(C)nc3c2oc2ccccc23)CC1	Ba/F3 V617F tox 65, APP transl inh 93, IEC-6 tox 80, BaF3 parental 71, MT stabilize HCS 20, b-catenin transl 81
CCOc1cccc(C2NC(=S)NC(C)=C2C(=O)Nc2ccccc2)c1 (centres undefined)	MT stabilize HCS 14
CC(NC(=O)Cn1ncc(Cl)c(Cl)c1=O)C12CC3CC(CC(C3)C1)C2 (centres undefined)	Ba/F3 V617F tox 63, APP transl inh 96, IEC-6 tox 25, BaF3 parental 75
O=C(NCCc1ccccn1)c1nc(Cn2ccc([N+](=O)[O-])n2)no1	none (no result: Ba/F3 V617F tox, APP transl inh, BaF3 parental, MT stabilize HCS, b-catenin transl)
O=[N+]([O-])/C=C/c1c(OCc2ccccc2)ccc2ccccc12	none
O=S(=O)(c1ccc2ccccc2c1)N1CCN(C(=S)Nc2ccc(F)cc2)CC1	BaF3 parental 35
N#C/C(=C\c1ccc(N2CCOCC2)o1)c1nc2ccccc2[nH]1	none
S=C(Nc1ccccc1)Nc1ccc(OCc2ccc(Cl)cc2Cl)cc1	APP transl inh 70.0
O=C1c2cccc3c([N+](=O)[O-])ccc(c23)C(=O)N1CCc1ccccn1	none (no result: APP transl inh, MT stabilize HCS)
CCc1nnc(NC(=O)CSc2nccn2-c2cccc(C)c2C)s1	MT stabilize HCS 19
COc1cc(-c2onc3ccc(Br)cc23)cc(OC)c1OC	Ba/F3 V617F tox 69, APP transl inh 73, BaF3 parental 79, MT stabilize HCS 7.7

Screening data from PubChem BioAssay.
